Measured values reported in ChEMBL document CHEMBL4354820, “Optimizing Targeted Inhibitors of P-Glycoprotein Using Computational and Structure-Guided Approaches” (J Med Chem, 2019).

How the values were obtained:
[1] = target: T1, ATP-dependent translocase ABCB1 (Homo sapiens, UniProt P08183); experiment: Reversal of P-gp mediated multidrug resistance in human DU145-TxR cells overexpressing P-gp assessed as potentiation of paclitaxel-induced cytotoxicity by measuring fold reduction paclitaxel IC50 at 3 uM after 48 hrs by MTT assay relative to parent compound; format: cell-based
How it was run: (§1)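 DU145TXR cells seeded at 3000 per well, 24 h later treated 48 h with paclitaxel alone or with 3, 5, 7 or 10 μM inhibitor in complete medium (DMSO vehicle). MTT 4 h, formazan dissolved in DMSO, A570 read, background subtracted, viability relative to DMSO. IC50 by four-parameter nonlinear fit; eight replicates, at least two experiments. Fold values compare paclitaxel alone or with parent inhibitor.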

[2] = target: T2, P-glycoprotein (ABCB1, mouse MDR3) ATPase (Mus musculus, UniProt P21447); experiment: Stimulation of verampil-mediated ATPase hydrolysis in recombinant mouse MDR3 expressed in Pichia pastoris measured after 30 mins in presence of NADH by coupled enzyme assay (reference value: 100 +/- 8 %); parameters: scale not given: the % may be the effect or the level left; conditions: recombinant mouse MDR3 (P-gp) expressed in Pichia pastoris, read-out: Activity
[3] = target: T1, ATP-dependent translocase ABCB1; experiment: Reversal of P-gp mediated multidrug resistance in human DU145-TxR cells overexpressing P-gp assessed as potentiation of paclitaxel-induced cytotoxicity by measuring fold reduction paclitaxel IC50 at 7 uM after 48 hrs by MTT assay relative to paclitaxel alone; format: cell-based; how it was run: as §1
[4] = target: T1, ATP-dependent translocase ABCB1; experiment: Reversal of P-gp mediated multidrug resistance in human DU145-TxR cells overexpressing P-gp assessed as potentiation of paclitaxel-induced cytotoxicity by measuring fold reduction paclitaxel IC50 at 5 uM after 48 hrs by MTT assay relative to parent compound; format: cell-based; how it was run: as §1
[5] = target: T2, P-glycoprotein (ABCB1, mouse MDR3) ATPase; experiment: Basal ATPase hydrolysis in recombinant mouse MDR3 expressed in Pichia pastoris measured after 30 mins in presence of NADH by coupled enzyme assay (reference value: 100 +/- 7 %); parameters: scale not given: the % may be the effect or the level left; conditions: recombinant mouse MDR3 (P-gp) expressed in Pichia pastoris
[6] = target: T1, ATP-dependent translocase ABCB1; experiment: Inhibition of P-gp overexpressed in human DU145-TxR cells assessed as increase in cellular accumulation of calcein AM at 2 uM pretreated followed by calcein AM addition by fluorescence imaging analysis; format: cell-based
How it was run: (§2)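 Confluent DU145TXR monolayers in phenol red-free RPMI 1640 given 2 μM inhibitor (DMSO vehicle) and 1 μg mL−1 calcein AM, either added together or after a 6 h inhibitor-only preincubation at 37 °C. Calcein fluorescence (ex 485 / em 535 nm) read over 60 min at 20 min intervals. Six replicates, at least two independent experiments.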

[7] = target: T1, ATP-dependent translocase ABCB1; experiment: Reversal of P-gp mediated multidrug resistance in human DU145-TxR cells overexpressing P-gp assessed as potentiation of paclitaxel-induced cytotoxicity by measuring fold reduction paclitaxel IC50 at 7 uM after 48 hrs by MTT assay relative to parent compound; format: cell-based; how it was run: as §1
[8] = target: T1, ATP-dependent translocase ABCB1; experiment: Reversal of P-gp mediated multidrug resistance in human DU145-TxR cells overexpressing P-gp assessed as potentiation of paclitaxel-induced cytotoxicity by measuring fold reduction paclitaxel IC50 at 10 uM after 48 hrs by MTT assay relative to paclitaxel alone; format: cell-based; how it was run: as §1
[9] = target: P-glycoprotein 1 Abcb1a (Mus musculus); experiment: Inhibition of spin-labelled adenine nucleotide interaction with mouse MDR3 P-gp expressed in Escherichia coli BL21 (DE3) assessed as apparent dissociation constant by ESR analysis (reference value: 36.5 +/- 3.6 uM)
[10] = target: T1, ATP-dependent translocase ABCB1; experiment: Reversal of P-gp mediated multidrug resistance in human DU145-TxR cells overexpressing P-gp assessed as potentiation of paclitaxel-induced cytotoxicity by measuring fold reduction paclitaxel IC50 at 10 uM after 48 hrs by MTT assay relative to parent compound; format: cell-based; how it was run: as §1
[11] = target: T1, ATP-dependent translocase ABCB1; experiment: Inhibition of P-gp overexpressed in human DU145-TxR cells assessed as increase in cellular accumulation of calcein AM at 2 uM preincubated for 6 hrs followed by calcein AM addition by fluorescence imaging analysis; format: cell-based; how it was run: as §2
[12] = target: T1, ATP-dependent translocase ABCB1; experiment: Reversal of P-gp mediated multidrug resistance in human DU145-TxR cells overexpressing P-gp assessed as potentiation of paclitaxel-induced cytotoxicity by measuring fold reduction paclitaxel IC50 at 3 uM after 48 hrs by MTT assay relative to paclitaxel alone; format: cell-based; how it was run: as §1
[13] = tested on: P-glycoprotein 1 Abcb1a (Mus musculus); experiment: Inhibition of 2',3'-(2,2,5,5,-tetramethyl-3-pyrroline-l-oxyl-3-carboxylic acid ester)ATP interaction with mouse MDR3 P-gp expressed in Escherichia coli BL21 (DE3) assessed as reduction in ATP binding from 2 to 1 of nucleotide to mol of protein by ESR analysis (reference value: 1.8 +/- 0.1)
[14] = target: T1, ATP-dependent translocase ABCB1; experiment: Reversal of P-gp mediated multidrug resistance in human DU145-TxR cells overexpressing P-gp assessed as potentiation of paclitaxel-induced cytotoxicity by measuring fold reduction paclitaxel IC50 at 5 uM after 48 hrs by MTT assay relative to paclitaxel alone; format: cell-based; how it was run: as §1
[15] = target: T3, P-glycoprotein (ABCB1, MDR1) ATPase (Homo sapiens, UniProt P08183); experiment: Basal ATPase hydrolysis in recombinant human MDR1 expressed in Pichia pastoris measured after 30 mins in presence of NADH by coupled enzyme assay (reference value: 100 +/- 5 %); parameters: scale not given: the % may be the effect or the level left; conditions: recombinant human MDR1 (P-gp) expressed in Pichia pastoris
[16] = target: T3, P-glycoprotein (ABCB1, MDR1) ATPase; experiment: Inhibition of verampil-stimulated ATPase hydrolysis in recombinant human MDR1 expressed in Pichia pastoris measured after 30 mins in presence of NADH by coupled enzyme assay (reference value: 100 +/- 6 %); parameters: scale not given: the % may be the effect or the level left; conditions: recombinant human MDR1 (P-gp) expressed in Pichia pastoris
[17] = target: T1, ATP-dependent translocase ABCB1; experiment: Ratio of inhibition of P-gp overexpressed in human DU145-TxR cells assessed as increase in intracellular compound accumulation after 2.5 hrs in presence of tariquidar by LC-MS/MS analysis to Inhibition of P-gp overexpressed in human DU145-TxR cells assessed as decrease in intracellular compound accumulation after 2.5 hrs in absence of tariquidar by LC-MS/MS analysis; format: cell-based
How it was run: (§3)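 P-gp-overexpressing DU145TXR cells exposed to test compounds with or without tariquidar. Intracellular compound measured by LC–MS/MS, with daunorubicin as a transported-substrate control. Ratio is accumulation with tariquidar divided by accumulation without.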

[18] = target: T2, P-glycoprotein (ABCB1, mouse MDR3) ATPase; experiment: Inhibition of verampil-stimulated ATPase hydrolysis in recombinant mouse MDR3 expressed in Pichia pastoris measured after 30 mins in presence of NADH by coupled enzyme assay (reference value: 100 +/- 8 %); parameters: scale not given: the % may be the effect or the level left; conditions: recombinant mouse MDR3 (P-gp) expressed in Pichia pastoris
[19] = target: T1, ATP-dependent translocase ABCB1; experiment: Inhibition of P-gp overexpressed in human DU145-TxR cells assessed as decrease in intracellular compound accumulation after 2.5 hrs in absence of tariquidar by LC-MS/MS analysis; format: cell-based; how it was run: as §3
[20] = target: T1, ATP-dependent translocase ABCB1; experiment: Inhibition of P-gp overexpressed in human DU145-TxR cells assessed as increase in intracellular compound accumulation after 2.5 hrs in presence of tariquidar by LC-MS/MS analysis; format: cell-based; how it was run: as §3
[21] = target: T2, P-glycoprotein (ABCB1, mouse MDR3) ATPase; experiment: Stimulation of basal ATPase hydrolysis in recombinant mouse MDR3 expressed in Pichia pastoris measured after 30 mins in presence of NADH by coupled enzyme assay (reference value: 100 +/- 7 %); parameters: scale not given: the % may be the effect or the level left; conditions: recombinant mouse MDR3 (P-gp) expressed in Pichia pastoris, read-out: Activity

T1 sequence (P08183 whole entry): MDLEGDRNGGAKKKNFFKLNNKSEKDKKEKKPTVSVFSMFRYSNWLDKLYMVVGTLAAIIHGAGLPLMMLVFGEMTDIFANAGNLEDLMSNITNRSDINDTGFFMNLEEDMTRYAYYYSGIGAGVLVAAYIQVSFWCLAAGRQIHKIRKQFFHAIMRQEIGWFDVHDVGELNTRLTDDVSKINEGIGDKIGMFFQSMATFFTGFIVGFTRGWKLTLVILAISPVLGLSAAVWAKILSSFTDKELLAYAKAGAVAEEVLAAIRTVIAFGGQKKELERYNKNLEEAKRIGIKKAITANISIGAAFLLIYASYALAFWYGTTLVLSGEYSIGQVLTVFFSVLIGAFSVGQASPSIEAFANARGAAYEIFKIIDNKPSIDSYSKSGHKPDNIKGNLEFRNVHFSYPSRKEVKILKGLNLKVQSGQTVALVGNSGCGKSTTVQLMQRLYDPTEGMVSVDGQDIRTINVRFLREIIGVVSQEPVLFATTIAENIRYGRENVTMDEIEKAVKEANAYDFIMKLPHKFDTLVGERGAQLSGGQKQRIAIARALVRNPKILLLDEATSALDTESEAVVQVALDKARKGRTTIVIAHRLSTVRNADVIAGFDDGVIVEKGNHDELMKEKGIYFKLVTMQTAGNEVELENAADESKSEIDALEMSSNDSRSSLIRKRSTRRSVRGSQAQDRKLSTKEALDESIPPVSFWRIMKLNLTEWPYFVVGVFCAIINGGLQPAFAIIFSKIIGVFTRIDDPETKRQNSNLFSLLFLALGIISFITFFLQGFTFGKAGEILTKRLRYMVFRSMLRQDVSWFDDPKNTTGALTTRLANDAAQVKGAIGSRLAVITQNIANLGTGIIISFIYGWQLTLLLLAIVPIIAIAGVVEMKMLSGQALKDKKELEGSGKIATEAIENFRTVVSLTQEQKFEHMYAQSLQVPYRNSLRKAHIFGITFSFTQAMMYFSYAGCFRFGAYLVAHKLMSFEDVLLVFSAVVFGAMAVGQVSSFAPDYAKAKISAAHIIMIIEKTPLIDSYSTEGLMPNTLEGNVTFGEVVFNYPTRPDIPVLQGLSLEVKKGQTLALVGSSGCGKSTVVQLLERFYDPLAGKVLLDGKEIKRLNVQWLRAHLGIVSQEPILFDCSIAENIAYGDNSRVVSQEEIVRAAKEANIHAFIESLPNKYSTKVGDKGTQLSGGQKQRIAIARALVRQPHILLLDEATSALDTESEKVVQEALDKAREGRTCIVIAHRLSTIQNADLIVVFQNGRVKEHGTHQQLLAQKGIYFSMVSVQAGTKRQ
T3 sequence (P08183 whole entry): as above
T2 sequence (P21447 whole entry): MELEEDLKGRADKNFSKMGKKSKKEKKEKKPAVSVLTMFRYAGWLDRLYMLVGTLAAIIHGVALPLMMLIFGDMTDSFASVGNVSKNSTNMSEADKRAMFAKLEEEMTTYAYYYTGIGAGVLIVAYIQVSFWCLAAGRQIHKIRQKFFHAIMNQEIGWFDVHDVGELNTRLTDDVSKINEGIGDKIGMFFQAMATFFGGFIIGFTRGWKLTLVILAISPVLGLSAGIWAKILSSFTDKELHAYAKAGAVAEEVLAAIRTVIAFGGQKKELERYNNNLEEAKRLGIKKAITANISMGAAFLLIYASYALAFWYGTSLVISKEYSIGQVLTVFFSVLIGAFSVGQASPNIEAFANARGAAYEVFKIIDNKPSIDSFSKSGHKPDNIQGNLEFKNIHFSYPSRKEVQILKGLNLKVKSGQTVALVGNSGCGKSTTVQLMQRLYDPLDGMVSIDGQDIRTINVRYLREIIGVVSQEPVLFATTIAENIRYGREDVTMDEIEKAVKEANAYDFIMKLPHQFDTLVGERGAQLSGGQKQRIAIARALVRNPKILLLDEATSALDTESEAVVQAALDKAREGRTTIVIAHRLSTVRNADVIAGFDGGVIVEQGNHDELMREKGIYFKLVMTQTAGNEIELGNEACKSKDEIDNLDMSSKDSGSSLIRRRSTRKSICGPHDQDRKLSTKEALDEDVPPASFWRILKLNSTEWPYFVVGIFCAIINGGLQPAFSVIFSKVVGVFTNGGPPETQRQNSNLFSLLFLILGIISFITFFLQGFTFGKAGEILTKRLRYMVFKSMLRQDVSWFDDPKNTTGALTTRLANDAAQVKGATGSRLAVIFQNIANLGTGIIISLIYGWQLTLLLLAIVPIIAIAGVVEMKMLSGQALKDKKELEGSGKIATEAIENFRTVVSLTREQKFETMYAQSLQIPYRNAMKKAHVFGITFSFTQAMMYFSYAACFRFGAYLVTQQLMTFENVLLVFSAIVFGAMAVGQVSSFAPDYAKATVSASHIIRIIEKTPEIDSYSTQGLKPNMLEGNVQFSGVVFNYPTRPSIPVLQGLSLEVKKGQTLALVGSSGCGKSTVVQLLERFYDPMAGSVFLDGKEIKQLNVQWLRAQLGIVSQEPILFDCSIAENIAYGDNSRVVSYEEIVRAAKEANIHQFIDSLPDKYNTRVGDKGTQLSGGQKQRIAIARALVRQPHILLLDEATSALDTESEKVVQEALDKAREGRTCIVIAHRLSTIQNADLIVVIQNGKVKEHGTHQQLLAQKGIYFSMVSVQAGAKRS

| Activity at 0.5 h [2] [%] | Activity at 0.5 h [5] [%] | inhibition (INH) [6] | Kd [9] [µM] | inhibition (INH) [11] | Activity [13] | Activity at 0.5 h [15] [%] | Activity at 0.5 h [16] [%] | Ratio [17] | inhibition (INH) [19] | inhibition (INH) [20] | SMILES | fold change (FC) [1] | fold change (FC) [3] | fold change (FC) [4] | fold change (FC) [7] | fold change (FC) [8] | fold change (FC) [10] | fold change (FC) [12] | fold change (FC) [14] | further results |
| --- | --- | --- | --- | --- | --- | --- | --- | --- | --- | --- | --- | --- | --- | --- | --- | --- | --- | --- | --- | --- |
| 141 | 70 | Active | 22.2 | Active | 1.6 | 70 | 40 | 0.9 |  |  | Cc1cc(C)c(-c2cc(NC(=O)CSCC(=O)Nc3ccc4ccccc4c3)n(-c3ccccc3)n2)cc1C | 4.1 | 303 | 4.2 | 8.4 | 1060 | 11 | 14 | 46 |  |
|  | 78 | Not Active | 22.9 | Active | 1.3 | 74 | 63 | 1 | Not Active | Not Active | Cc1cc(C)c(-c2cc(NC(=O)CSCC(=O)NC34CC5CC(CC(C5)C3)C4)n(-c3ccccc3)n2)cc1C | 2.7 | 101 | 1.8 | 2.8 | 163 | 1.6 | 9.2 | 19 | Activity at 0.5 h [18]: 41% |
| 116 |  | Not Active | 21.6 | Active | 1.6 | 76 | 54 | 1.2 | Not Active | Not Active | Cc1cc(C)c(-c2cc(NC(=O)CSCC(=O)NC(c3ccccc3)c3ccccc3)n(-c3ccccc3)n2)cc1C | 3.9 | 133 | 3.5 | 3.7 | 193 | 1.9 | 13 | 38 | Activity at 0.5 h [21]: 148% |
